Data on 40 compounds can be found in ChEMBL document CHEMBL4513216, “Probing the Open Global Health Chemical Diversity Library for Multistage-Active Starting Points for Next-Generation Antimalarials” (ACS Infect Dis, 2020).

The nature of this data set: Toxicity liver stage against HepG2, at 10uM. Format: cell-based. The settings on record: human, HepG2-A16-CD81EGFP cells; read-out: INHIBITION
More on the design: test concentration 10 uM, cell line HepG2-A16-CD81EGFP. The method, boiled down:
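Uninfected HepG2-A16-CD81EGFP cells, 3 × 10^3 per well, 1536-well, plated on prespotted compound at 10 μM final, parasite-free screening media added to match infected plates; puromycin 10 μM positive, DMSO 0.5% negative; run in parallel with 48 h PbLuc assay at 37 °C, 5% CO2; viability by CellTiter-Glo luminescence, normalized to controls.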

On to `COc1ccc(CNC(Cc2cccs2)c2nc(C)c(C)s2)cc1OC` (stereo not given), for which the cytotoxicity at 10 µM was -3.32%.

`O=C(CCn1ncc2ccccc21)N1CCCC(Cc2cccnc2)C1` (stereo not given): the cytotoxicity at 10 µM is -1.83%.

Take `Cc1nnc(CN2CCN(Cc3nccn3C)CC2)n1C`: the cytotoxicity at 10 µM is -2.4%.

As to `N[C@H]1c2ccccc2C[C@@H]1NC(=O)C1CCN(Cc2ccco2)CC1`, the cytotoxicity at 10 µM is -8.57%.

Consider `Cn1cc(CN2CCc3onc(C(=O)Nc4cccnc4)c3C2)cn1`, for which the cytotoxicity at 10 µM amounted to 4.22%.

`CCC(C(=O)Nc1ccc(-c2nc(C)n[nH]2)cc1)N1CCCC1=O` (stereo not given): the cytotoxicity at 10 µM was -44.8%.

Turning to `CCc1cc(N[C@@H]2CC[C@@H](N)C2)n2nc(C)c(C)c2n1`, the cytotoxicity at 10 µM turned out to be 2.2%.

For `CN(CCOCC(F)(F)F)CC1CCN(CCO)CC1`, the cytotoxicity at 10 µM was 5.68%.

As to `COc1ccc(S(=O)(=O)N2C[C@H](OC)[C@]3(CCCO3)C2)cc1`, the cytotoxicity at 10 µM is 1.64%.

As for `O=C(c1coc(CN2CCN(c3ccccc3F)CC2)n1)N1CCCC1`, the cytotoxicity at 10 µM was determined as 19.2%.

Regarding `Cn1cc(CN2CCCC(CCc3ccc(F)cc3)C2)cn1` (stereo not given), the cytotoxicity at 10 µM is -12.6%.

`CC(=O)N1CC(=O)N(c2ccsc2)CC12CCN(Cc1ccccn1)C2` (stereo not given): the cytotoxicity at 10 µM was found to be 13%.

Turning to `COCCCNC(=O)CN(C)C1CCCN(c2cccnn2)C1` (stereo not given), the cytotoxicity at 10 µM was -2.51%.

As for `Cc1nn(C)c(C)c1S(=O)(=O)N(C)Cc1nn(C)c(Cl)c1Cl`, the cytotoxicity at 10 µM is -3.78%.

For the compound `CN(C)C(=O)COCC1CN(Cc2ccoc2)Cc2nnn(C)c21` (stereo not given), the cytotoxicity at 10 µM is 1.81%.

On to `Cc1nc(CN2CCCC(N(C)Cc3cnc(C)s3)C2)no1` (stereo not given), for which the cytotoxicity at 10 µM was 2.76%.

For `Cc1ccc(CN2CCc3c(COC(C)C)nn(C)c3C2)s1`, the cytotoxicity at 10 µM was determined as 0.661%.

Turning to `O=C(NCCn1ccnc1)c1csc(Br)c1`, the cytotoxicity at 10 µM amounted to 13%.

As for `O=C(N[C@@H]1CN(c2ncccn2)[C@@H]2CCCO[C@@H]21)c1cnccn1`, the cytotoxicity at 10 µM was -4.8%.

In the case of `O=C(NCCC(=O)N1CCCCCC1)c1c(O)cc(F)cc1F`, the cytotoxicity at 10 µM is -1.8%.

Take `CCN(CC)S(=O)(=O)N1CCC(c2c(C(N)=O)sc3ccccc23)C1` (stereo not given): the cytotoxicity at 10 µM was 1.4%.

On to `CC(C)c1noc(CS(=O)(=O)CC(=O)NCC(F)(F)F)n1`, for which the cytotoxicity at 10 µM was 7.62%.

On to `Cc1nn(C)c(C)c1NC(=O)CN1CCCC1c1c(C)nn(C)c1C` (stereo not given), for which the cytotoxicity at 10 µM is -6.44%.

As to `COc1ccc(CCN2CCc3c(nc(C4CC4)n3C)C2)cc1`, the cytotoxicity at 10 µM was -0.729%.

With `Cn1nnnc1SCc1cc2c(cc1Cl)OCO2`, the cytotoxicity at 10 µM worked out at 1.14%.

Regarding `CCCN(Cc1cccnc1)C(=O)C1CCN(Cc2ccco2)CC1`, the cytotoxicity at 10 µM stood at 0.376%.

Take `CC(=O)Nc1nc(C(=O)N2CCCC(n3ccnc3)C2)cs1` (stereo not given): the cytotoxicity at 10 µM is -3.44%.

Regarding `Cc1nc(C)n(C2CCCN(C(=O)Cc3n[nH]c4ccccc34)C2)n1` (stereo not given), the cytotoxicity at 10 µM was -11.7%.

`COc1cc(CNc2cnn(C)c2)cc2c1OCCO2`: the cytotoxicity at 10 µM was -10.8%.

In the case of `O=C(NCc1nnc2n1CCCC2)N1CCc2sccc2C1`, the cytotoxicity at 10 µM was -9.78%.

For the compound `Cn1nnnc1SCCNC(=O)C1CCN(C(=O)C2CCC2)CC1`, the cytotoxicity at 10 µM was -3.22%.

`COc1cc(N(C)CCC(O)c2ccccc2)ncn1` (stereo not given): the cytotoxicity at 10 µM is -139%.

With `CN(CC1=CCCN(CCc2ccccn2)C1)C(=O)c1ccco1`, the cytotoxicity at 10 µM was determined as 1.7%.

In the case of `O=S1(=O)COCCN1Cc1ccc(Cl)c(Cl)c1`, the cytotoxicity at 10 µM was found to be 8.44%.

As for `CCOC(=O)C1CN(C(=O)C2CCOCC2)Cc2ncn(CC)c21` (stereo not given), the cytotoxicity at 10 µM is 5.65%.

In the case of `CC1CCCCN1C(=O)c1ccc(=O)[nH]n1` (stereo not given), the cytotoxicity at 10 µM was 3.95%.

With `CNS(=O)(=O)c1cc(C(=O)N(C)Cc2sccc2C)c(C)o1`, the cytotoxicity at 10 µM was -8.43%.

With `CC(c1cccc(-c2ncccc2F)c1)N(C)C` (stereo not given), the cytotoxicity at 10 µM is -19.4%.

Regarding `CN(C)CC1CN(Cc2coc(-c3ccc(Cl)cc3)n2)CCO1` (stereo not given), the cytotoxicity at 10 µM stood at 0.35%.

Take `Cn1cc(C(=O)N2CCN(Cc3cscn3)CC2)ccc1=O`: the cytotoxicity at 10 µM is -4.79%.
